From PubChem BioAssay AID624082 (The Scripps Research Institute Molecular Screening Center, 2012)
Activity calls are given as the source filed them.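 How the source made its calls: active means MIC showing a fourfold drop that lands at or below 10 µM; inactive means fourfold-lowered MIC still above 10 µM.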

Assays:
[1] = system: K. pneumoniae BAA-2146 NDM-1, imipenem synergy, growth MIC; experiment: bacterial growth inhibition in synergy with imipenem – BAA-2146, NDM-1 transformed, nonselective, MIC fold reduction, VIM-2 MBL inhibitor project, late-stage follow-up (AID 624082)
How it was run: (§1)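 Test system: log-phase bacterial culture in a checkerboard broth microdilution; Buffer or medium: CAMHB; Also added: imipenem, two-fold titration series; Doses: test compound two-fold serial titration, crossed with imipenem titration; Incubation: ≥18 h aerobic incubation at 37 °C; Read-out basis: minimum inhibitory concentration called by CLSI criteria.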

[2] = as above; conditions: K. pneumoniae BAA-2146 NDM-1, imipenem synergy, growth MIC; measured here: max imipenem fold potentiation; stronger effect = higher value
How it was run: as §1

| MIC [1] | SMILES | fold potentiation [2] |
| --- | --- | --- |
| > 100 µM (inactive) | CC(C)(C)OC(=O)N1CCN(NC(=O)CN2C(=O)/C(=C/c3c(Cl)cccc3Cl)SC2=S)CC1 | – |
| > 50 µM (inactive) | CN1CCN(NC(=O)CN2C(=O)/C(=C/c3c(F)cccc3Cl)SC2=S)CC1 | 2 |
| > 50 µM (inactive) | CN1CCN(NC(=O)CN2C(=O)/C(=C/c3c(F)cccc3C(F)(F)F)SC2=S)CC1 | 2 |
| > 100 µM (inactive) | CN1CCN(NC(=O)CN2C(=O)/C(=C/c3c(Cl)cccc3Cl)SC2=S)CC1 | 2 |
| > 50 µM (inactive) | CC(C)N1CCN(NC(=O)CN2C(=O)/C(=C/c3c(Cl)cccc3Cl)SC2=S)CC1 | – |
| > 50 µM (inactive) | CN1CCN(NC(=O)CN2C(=O)/C(=C/c3c(Cl)ccc(Cl)c3Cl)SC2=S)CC1 | 2 |
| > 100 µM (inactive) | CCN(CC)OC(=O)CN1C(=O)/C(=C/c2c(Cl)cccc2Cl)SC1=S | – |
| > 100 µM (inactive) | O=C(CN1C(=O)/C(=C/c2c(Cl)cccc2Cl)SC1=S)NCc1ccccn1 | – |
| > 50 µM (inactive) | O=C(CN1C(=O)/C(=C/c2c(Cl)cccc2Cl)SC1=S)NN1CCN(Cc2ccccc2)CC1 | – |
| > 100 µM (inactive) | O=C(O)CN1C(=O)/C(=C/c2c(Cl)cccc2Cl)SC1=S | – |
| > 50 µM (inactive) | O=C(CN1C(=O)/C(=C/c2c(Cl)ccc(Cl)c2Cl)SC1=S)NN1CCCCC1 | – |
| > 50 µM (inactive) | O=C(CN1C(=O)/C(=C/c2c(Cl)cccc2Cl)SC1=S)NN1CCNCC1 | – |
| > 50 µM (inactive) | CN1CCN(C(=O)CN2C(=O)/C(=C/c3c(Cl)ccc(Cl)c3Cl)SC2=S)CC1 | – |
| > 50 µM (inactive) | CC(C)(C)OC(=O)N1CCN(NC(=O)CN2C(=O)/C(=C/c3c(Cl)ccc(Cl)c3Cl)SC2=S)CC1 | – |
| > 50 µM (inactive) | CN1CCN(NC(=O)CN2C(=O)/C(=C/c3c(C(F)(F)F)ccc(Cl)c3Cl)SC2=S)CC1 | 2 |
| > 50 µM (inactive) | O=C(CN1C(=O)/C(=C/c2c(Cl)ccc(Cl)c2Cl)SC1=S)NCc1ccccn1 | – |
| > 50 µM (inactive) | O=C(O)CN1C(=O)/C(=C/c2c(F)cccc2C(F)(F)F)SC1=S | – |
| > 50 µM (inactive) | O=C(CN1C(=O)/C(=C/c2c(Cl)ccc(Cl)c2Cl)SC1=S)NN1CCNCC1 | 2 |
| > 50 µM (inactive) | O=C(CN1C(=O)/C(=C/c2c(Cl)cccc2Cl)SC1=S)NN1CCN(C(=O)c2ccccc2)CC1 | – |
| > 50 µM (inactive) | CN1CCN(NC(=O)CN2C(=O)/C(=C/c3c(Cl)ccc(C(F)(F)F)c3Cl)SC2=S)CC1 | 2 |
| > 50 µM (inactive) | CC(=O)N1CCN(NC(=O)CN2C(=O)/C(=C/c3c(Cl)cccc3Cl)SC2=S)CC1 | – |
